Test results: ChEMBL document CHEMBL5653631, “A Potent and Selective ULK1 Inhibitor Suppresses Autophagy and Sensitizes Cancer Cells to Nutrient Stress” (iScience, 2018)

How the values were obtained:
[1] = target: T1, Serine/threonine-protein kinase Sgk2 (Homo sapiens) (UniProt Q9HBY8); assay: Inhibition of human recombinant SGK2 at 40 nM in presence of ATP by radiometric assay relative to control
T1 sequence (whole entry): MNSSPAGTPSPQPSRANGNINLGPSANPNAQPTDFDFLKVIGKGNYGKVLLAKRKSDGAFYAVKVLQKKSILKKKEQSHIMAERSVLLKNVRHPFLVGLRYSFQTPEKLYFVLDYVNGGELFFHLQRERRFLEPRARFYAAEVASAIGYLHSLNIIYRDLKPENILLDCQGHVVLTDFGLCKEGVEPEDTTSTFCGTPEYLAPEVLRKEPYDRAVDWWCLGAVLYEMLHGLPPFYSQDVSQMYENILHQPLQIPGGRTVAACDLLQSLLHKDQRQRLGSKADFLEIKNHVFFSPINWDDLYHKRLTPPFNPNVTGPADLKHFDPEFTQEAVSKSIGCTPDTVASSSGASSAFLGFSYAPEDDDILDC

[2] = target: Tyrosine-protein kinase Fer (Homo sapiens) (UniProt P16591); assay: Inhibition of human recombinant FER at 40 nM related to control ULK1
[3] = target: Death-associated protein kinase 2 (Homo sapiens) (UniProt Q9UIK4); assay: Inhibition of human recombinant DAPK2 at 40 nM related to control ULK1
[4] = target: Protein kinase C gamma type (Homo sapiens) (UniProt P05129); assay: Inhibition of human recombinant PKCg at 40 nM related to control ULK1
[5] = target: Receptor-interacting serine/threonine-protein kinase 2 (Homo sapiens) (UniProt O43353); assay: Inhibition of human recombinant RIPK2 at 40 nM related to control ULK1
[6] = target: Mitogen-activated protein kinase 10 (Homo sapiens) (UniProt P53779); assay: Inhibition of human recombinant JNK3 at 15 nM in presence of ATP by radiometric assay relative to control
[7] = tested on: G protein-coupled receptor kinase 7 (Homo sapiens); assay: Inhibition of human recombinant GPRK7 at 15 nM in presence of ATP by radiometric assay relative to control
[8] = target: Interferon-induced, double-stranded RNA-activated protein kinase (Homo sapiens) (UniProt P19525); assay: Inhibition of human recombinant PKR at 500 nM in presence of ATP by radiometric assay relative to control
[9] = target: Tyrosine-protein kinase JAK2 (Homo sapiens) (UniProt O60674); assay: Inhibition of human recombinant JAK2 at 500 nM related to control ULK1
[10] = target: Protein kinase C iota type (Homo sapiens) (UniProt P41743); assay: Inhibition of human recombinant PKCi at 500 nM related to control ULK1
[11] = target: Vascular endothelial growth factor receptor 1 (Homo sapiens) (UniProt P17948); assay: Inhibition of human recombinant FLT1 at 500 nM in presence of ATP by radiometric assay relative to control
[12] = target: Serine/threonine-protein kinase/endoribonuclease IRE1 (Homo sapiens) (UniProt O75460); assay: Inhibition of human recombinant IRE1 at 500 nM in presence of ATP by radiometric assay relative to control
[13] = target: T2, Serine/threonine-protein kinase ICK (Homo sapiens) (UniProt Q9UPZ9); assay: Inhibition of human recombinant ICK at 500 nM related to control ULK1
T2 sequence (whole entry): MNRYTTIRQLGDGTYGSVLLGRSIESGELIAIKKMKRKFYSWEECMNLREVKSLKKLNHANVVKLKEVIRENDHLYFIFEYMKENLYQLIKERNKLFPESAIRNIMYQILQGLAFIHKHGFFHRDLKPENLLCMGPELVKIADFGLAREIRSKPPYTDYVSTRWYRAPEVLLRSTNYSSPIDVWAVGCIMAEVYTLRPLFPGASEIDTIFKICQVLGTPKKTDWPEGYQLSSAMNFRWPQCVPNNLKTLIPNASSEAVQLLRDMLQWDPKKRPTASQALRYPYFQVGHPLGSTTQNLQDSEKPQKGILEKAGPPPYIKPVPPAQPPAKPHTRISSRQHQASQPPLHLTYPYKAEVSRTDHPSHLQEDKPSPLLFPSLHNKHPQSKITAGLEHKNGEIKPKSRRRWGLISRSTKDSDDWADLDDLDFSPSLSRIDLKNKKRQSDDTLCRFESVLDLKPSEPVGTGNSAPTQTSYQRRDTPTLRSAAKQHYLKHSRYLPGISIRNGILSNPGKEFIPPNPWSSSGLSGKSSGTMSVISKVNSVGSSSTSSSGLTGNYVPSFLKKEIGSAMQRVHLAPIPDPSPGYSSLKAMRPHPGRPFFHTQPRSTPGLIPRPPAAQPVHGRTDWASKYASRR

[14] = target: Insulin receptor (Homo sapiens) (UniProt P06213); assay: Inhibition of human recombinant INSR at 500 nM in presence of ATP by radiometric assay relative to control
[15] = target: T3, Serine/threonine-protein kinase BRSK1 (Homo sapiens) (UniProt Q8TDC3); assay: Inhibition of human recombinant BRSK1 at 500 nM related to control ULK1
T3 sequence (whole entry): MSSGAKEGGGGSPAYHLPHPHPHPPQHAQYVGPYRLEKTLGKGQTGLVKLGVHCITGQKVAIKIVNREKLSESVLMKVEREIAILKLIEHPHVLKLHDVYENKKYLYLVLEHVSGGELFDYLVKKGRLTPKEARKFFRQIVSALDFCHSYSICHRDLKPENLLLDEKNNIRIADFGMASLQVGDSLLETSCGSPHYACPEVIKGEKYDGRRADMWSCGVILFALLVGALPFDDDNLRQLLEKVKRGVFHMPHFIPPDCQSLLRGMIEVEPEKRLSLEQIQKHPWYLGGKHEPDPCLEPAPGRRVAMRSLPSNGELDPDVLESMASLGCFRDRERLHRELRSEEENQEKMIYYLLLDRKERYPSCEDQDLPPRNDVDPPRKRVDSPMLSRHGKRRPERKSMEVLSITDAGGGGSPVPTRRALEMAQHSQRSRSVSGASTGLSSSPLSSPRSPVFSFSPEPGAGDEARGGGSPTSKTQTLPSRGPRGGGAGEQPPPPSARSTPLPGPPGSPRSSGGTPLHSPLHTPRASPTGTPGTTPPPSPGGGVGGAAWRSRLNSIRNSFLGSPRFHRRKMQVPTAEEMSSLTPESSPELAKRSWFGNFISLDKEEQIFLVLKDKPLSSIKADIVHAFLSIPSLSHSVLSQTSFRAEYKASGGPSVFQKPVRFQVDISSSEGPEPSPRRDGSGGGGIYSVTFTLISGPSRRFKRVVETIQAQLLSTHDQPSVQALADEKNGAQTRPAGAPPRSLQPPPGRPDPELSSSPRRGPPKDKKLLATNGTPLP
Outline: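 Recombinant human kinase panel (327 kinases) run as radiometric activity assays, each kinase in duplicate at one compound concentration. Activity remaining expressed relative to vehicle control; percent inhibition taken as 100% minus % activity remaining.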

[16] = target: Macrophage-stimulating protein receptor (Homo sapiens) (UniProt Q04912); assay: Inhibition of human recombinant RON at 500 nM related to control ULK1

Sequence of Tyrosine-protein kinase Fer (Homo sapiens) (P16591 whole entry, looked up): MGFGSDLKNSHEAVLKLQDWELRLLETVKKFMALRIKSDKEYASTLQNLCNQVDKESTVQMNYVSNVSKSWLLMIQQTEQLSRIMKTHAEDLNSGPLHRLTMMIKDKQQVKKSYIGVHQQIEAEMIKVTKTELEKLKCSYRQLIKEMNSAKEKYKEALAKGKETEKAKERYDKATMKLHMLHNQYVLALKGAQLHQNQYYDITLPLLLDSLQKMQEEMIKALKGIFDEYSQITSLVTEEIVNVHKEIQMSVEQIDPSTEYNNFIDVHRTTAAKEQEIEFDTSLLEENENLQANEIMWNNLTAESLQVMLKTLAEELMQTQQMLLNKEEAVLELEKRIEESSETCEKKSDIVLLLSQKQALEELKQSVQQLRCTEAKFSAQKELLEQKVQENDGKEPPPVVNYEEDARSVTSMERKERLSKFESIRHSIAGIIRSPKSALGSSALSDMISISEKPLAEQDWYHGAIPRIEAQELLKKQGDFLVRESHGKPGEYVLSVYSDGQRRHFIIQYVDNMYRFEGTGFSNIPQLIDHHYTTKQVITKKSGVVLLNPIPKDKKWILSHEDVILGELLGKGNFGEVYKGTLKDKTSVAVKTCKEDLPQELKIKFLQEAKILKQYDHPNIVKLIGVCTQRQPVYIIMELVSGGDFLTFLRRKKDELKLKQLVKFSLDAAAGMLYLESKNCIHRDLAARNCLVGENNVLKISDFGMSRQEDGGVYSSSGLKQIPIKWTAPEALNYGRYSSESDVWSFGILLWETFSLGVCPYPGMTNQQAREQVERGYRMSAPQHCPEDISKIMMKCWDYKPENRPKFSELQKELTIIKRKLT
Sequence of Protein kinase C iota type (Homo sapiens) (P41743 whole entry, looked up): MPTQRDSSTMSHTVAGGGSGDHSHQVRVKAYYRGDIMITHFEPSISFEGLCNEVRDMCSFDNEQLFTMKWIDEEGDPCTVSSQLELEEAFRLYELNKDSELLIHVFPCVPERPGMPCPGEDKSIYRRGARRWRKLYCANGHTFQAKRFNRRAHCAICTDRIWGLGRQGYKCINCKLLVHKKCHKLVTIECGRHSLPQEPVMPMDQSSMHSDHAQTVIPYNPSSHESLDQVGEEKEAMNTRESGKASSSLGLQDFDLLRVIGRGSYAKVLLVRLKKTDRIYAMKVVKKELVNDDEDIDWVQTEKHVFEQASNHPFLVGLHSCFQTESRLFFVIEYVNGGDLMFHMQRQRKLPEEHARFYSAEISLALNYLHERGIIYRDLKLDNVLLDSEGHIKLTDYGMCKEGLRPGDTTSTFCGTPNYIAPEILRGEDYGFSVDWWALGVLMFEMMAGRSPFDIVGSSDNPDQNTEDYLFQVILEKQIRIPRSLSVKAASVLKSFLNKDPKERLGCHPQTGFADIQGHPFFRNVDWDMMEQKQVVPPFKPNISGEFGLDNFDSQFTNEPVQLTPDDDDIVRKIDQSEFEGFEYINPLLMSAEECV
Sequence of Receptor-interacting serine/threonine-protein kinase 2 (Homo sapiens) (O43353 whole entry): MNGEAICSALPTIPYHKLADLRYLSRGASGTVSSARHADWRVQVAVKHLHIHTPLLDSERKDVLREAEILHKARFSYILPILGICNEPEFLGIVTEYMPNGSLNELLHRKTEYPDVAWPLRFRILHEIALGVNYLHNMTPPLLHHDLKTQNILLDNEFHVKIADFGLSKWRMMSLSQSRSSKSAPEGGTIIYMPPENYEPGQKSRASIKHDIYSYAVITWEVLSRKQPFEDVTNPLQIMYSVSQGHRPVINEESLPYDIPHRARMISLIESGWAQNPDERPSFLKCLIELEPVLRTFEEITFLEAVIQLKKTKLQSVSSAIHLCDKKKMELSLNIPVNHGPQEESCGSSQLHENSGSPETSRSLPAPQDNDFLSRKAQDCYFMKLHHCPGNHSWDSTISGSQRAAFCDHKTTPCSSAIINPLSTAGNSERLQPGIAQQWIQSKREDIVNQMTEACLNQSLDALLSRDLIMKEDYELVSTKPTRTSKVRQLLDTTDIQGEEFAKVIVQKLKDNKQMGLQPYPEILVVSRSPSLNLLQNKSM
Sequence of Death-associated protein kinase 2 (Homo sapiens) (Q9UIK4 whole entry, looked up): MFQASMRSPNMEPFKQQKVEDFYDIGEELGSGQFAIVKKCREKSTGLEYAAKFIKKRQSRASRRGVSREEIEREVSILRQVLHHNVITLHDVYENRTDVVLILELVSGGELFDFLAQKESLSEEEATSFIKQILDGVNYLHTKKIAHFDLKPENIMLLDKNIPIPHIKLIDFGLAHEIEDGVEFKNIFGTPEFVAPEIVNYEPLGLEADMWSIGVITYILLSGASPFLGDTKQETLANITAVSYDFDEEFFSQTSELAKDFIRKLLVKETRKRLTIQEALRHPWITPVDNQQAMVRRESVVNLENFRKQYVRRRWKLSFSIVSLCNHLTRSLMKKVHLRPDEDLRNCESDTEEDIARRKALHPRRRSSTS
Sequence of Interferon-induced, double-stranded RNA-activated protein kinase (Homo sapiens) (P19525 whole entry): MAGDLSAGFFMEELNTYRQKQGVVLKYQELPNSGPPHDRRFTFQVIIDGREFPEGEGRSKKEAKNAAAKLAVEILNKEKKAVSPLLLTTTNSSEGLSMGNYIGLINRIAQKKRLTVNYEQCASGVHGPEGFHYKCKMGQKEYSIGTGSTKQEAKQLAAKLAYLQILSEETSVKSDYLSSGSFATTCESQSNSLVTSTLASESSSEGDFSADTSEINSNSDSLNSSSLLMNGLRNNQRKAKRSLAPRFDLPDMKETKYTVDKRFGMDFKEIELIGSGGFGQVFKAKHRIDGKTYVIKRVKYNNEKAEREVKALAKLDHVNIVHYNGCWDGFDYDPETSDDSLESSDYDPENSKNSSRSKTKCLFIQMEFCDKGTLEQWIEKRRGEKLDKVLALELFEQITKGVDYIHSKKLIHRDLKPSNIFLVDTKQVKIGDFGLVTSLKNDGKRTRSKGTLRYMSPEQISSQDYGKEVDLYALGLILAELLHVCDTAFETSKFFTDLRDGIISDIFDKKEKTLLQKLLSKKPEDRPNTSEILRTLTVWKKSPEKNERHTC
Sequence of Serine/threonine-protein kinase/endoribonuclease IRE1 (Homo sapiens) (O75460 19-977 limits assumed): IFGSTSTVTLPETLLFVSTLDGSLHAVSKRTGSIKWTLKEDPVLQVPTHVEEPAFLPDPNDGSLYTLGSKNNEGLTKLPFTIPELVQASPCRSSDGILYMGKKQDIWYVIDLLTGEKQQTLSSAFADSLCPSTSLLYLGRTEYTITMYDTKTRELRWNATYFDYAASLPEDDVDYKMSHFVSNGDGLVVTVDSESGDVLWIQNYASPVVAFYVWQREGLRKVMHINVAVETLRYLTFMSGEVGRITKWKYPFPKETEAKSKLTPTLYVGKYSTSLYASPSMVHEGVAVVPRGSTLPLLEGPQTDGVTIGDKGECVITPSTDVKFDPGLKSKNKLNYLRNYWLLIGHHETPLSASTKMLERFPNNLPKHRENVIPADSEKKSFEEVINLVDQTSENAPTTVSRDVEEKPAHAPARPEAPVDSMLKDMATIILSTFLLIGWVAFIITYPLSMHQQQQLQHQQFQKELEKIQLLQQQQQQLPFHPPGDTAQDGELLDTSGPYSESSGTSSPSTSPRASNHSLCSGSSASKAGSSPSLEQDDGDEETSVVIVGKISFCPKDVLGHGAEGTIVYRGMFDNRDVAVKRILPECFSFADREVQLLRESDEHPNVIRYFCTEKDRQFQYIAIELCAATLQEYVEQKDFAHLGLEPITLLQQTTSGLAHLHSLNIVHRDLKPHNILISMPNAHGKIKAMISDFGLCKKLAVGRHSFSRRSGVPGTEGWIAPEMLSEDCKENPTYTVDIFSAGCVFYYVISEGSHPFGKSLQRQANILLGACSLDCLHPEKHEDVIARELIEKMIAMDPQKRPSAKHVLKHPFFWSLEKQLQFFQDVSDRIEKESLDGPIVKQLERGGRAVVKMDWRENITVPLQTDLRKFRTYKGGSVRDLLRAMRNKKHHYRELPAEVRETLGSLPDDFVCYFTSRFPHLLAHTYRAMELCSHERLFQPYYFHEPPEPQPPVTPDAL
Sequence of Mitogen-activated protein kinase 10 (Homo sapiens) (P53779 whole entry): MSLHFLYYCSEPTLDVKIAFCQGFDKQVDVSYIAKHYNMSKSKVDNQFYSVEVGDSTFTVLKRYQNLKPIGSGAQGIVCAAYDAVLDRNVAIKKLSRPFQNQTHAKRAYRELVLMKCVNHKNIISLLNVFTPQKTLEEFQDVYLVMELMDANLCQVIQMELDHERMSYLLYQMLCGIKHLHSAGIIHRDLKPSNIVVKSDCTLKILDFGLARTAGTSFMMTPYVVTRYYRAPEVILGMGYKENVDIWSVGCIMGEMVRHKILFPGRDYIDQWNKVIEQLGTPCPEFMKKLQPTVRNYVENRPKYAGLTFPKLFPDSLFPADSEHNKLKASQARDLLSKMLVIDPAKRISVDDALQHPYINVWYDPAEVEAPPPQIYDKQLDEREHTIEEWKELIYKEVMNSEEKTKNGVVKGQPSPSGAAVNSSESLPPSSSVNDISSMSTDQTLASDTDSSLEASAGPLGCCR

O=C(N[C@@H](C1CC1)C(F)(F)F)c1cc(-c2cnn3cc(-c4ccc(F)cc4)cnc23)cs1
inhibition [1]: 12%
fold change (FC) [2]: 0
fold change (FC) [3]: 0
fold change (FC) [4]: 0
fold change (FC) [5]: 0.41

CC(C)[C@H](NC(=O)c1cc(-c2cnn3cc(-c4ccc(OCCN5CCCCC5)cc4)cnc23)cs1)C(F)(F)F
inhibition [6]: 7%
inhibition [7]: 0%

CNC(=O)c1ccccc1Oc1nc(Nc2cc(OC)c(OC)c(OC)c2)ncc1Br
inhibition [8]: 4%
fold change (FC) [9]: 1.05
fold change (FC) [10]: 0
inhibition [11]: 2%
inhibition [12]: 0%
fold change (FC) [13]: 0.04
inhibition [14]: 0%
fold change (FC) [15]: 0.03
fold change (FC) [16]: 0.01
